UCH37 inh – blocks the human deubiquitinase UCH37; Q9Y5K5; purified proteasome/UCH37, Ub-AMC cleavage fluorescence; inhibition, % (test concentration not listed); actives 0.33% (n = 330,000);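 active means mean inhibition over replicate wells above about 20%, limit read from the data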
Target sequence (Q9Y5K5 whole entry, looked up): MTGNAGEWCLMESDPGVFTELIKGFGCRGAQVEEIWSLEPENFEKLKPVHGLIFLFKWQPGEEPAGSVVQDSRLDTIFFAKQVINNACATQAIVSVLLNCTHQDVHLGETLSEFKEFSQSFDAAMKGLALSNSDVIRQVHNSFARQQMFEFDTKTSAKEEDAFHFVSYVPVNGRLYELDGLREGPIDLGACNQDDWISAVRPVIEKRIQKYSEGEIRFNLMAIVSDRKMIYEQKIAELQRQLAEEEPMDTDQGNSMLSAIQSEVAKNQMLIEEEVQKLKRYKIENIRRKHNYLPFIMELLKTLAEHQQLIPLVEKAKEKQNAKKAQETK
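System: Proteasome-associated human UCH37 deubiquitinase; Input: 0.15 nM proteasome in added enzyme buffer; Also added: Ub-AMC substrate from 1 µM stock; Incubation: 30 min compound-proteasome preincubation then 25 min substrate reaction, room temperature; Detection: fluorescence, ex 355 nm, em 460 nm; Read-out: % inhibition of Ub-AMC cleavage fluorescence; Benchmarks: no-proteasome and no-compound wells.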
CRFR2-BP antag – CRF-BP/CRF-R2 complex antagonism. HEK293 CRF-R2/CRF-BP, CRF-induced calcium fluorescence. inhibition, % at 11.8 µM. actives 0.59% (n = 350,000). AID 588475;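 active means inhibition of the ligand-induced calcium signal above about 50% at the single tested concentration, limit read from the data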
CRFR2-BP ag – agonists of human CRF-binding protein/CRF-R2 receptor complex | actives 0.46% (n = 350,000) | activation, % at 13.2 µM | HEK293 CRF-R2/CRF-BP, calcium dye fluorescence (FLIPR); percent of saturating CRF peptide response | AID 588473;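 active means activation of at least 50%, plus an integration ratio under a set limit after plate pattern correction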
H9c2 protect – myocardial damage modulation in H9c2 cells | H9c2 cardiomyocytes, H2O2 injury protection, ATPLite, 2 h | protection from H2O2 cell death, % at 20 µM | actives 0.63% (n = 360,000);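 active means compounds giving at least 50% protection of heart cells from peroxide-induced death in the single-dose screen, raw or plate-pattern-corrected value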
iPSC survival up – hiPSC single-cell survival enhancement | ATPlite luminescence; 100% = ROCK inhibitor wells, 0% = DMSO | survival enhancement, % at 20 µM | actives 0.044% (n = 360,000) | AID 602274; in the data active means survival enhancement above about 18%;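 further: cells exposed to compounds for 16 hours before the ATP read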
MIN6 prolif – inducers of beta-cell replication in MIN6 cells; MIN6 cells proliferation, ATPlite luminescence, 48 h; cells starved in 0.2% serum; 100% = growth in 10% serum; actives 0.29% (n = 330,000); proliferation, % at 10 µM;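 active means compounds whose signal lies at least 3.5 SD above the mean of all wells on their plate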
Numbers stand for hits; 0 = inactive; - = no result given. Rows were chosen to be rich in hits. Some 2.1% of all compounds tested hit in one or more screens of this group.

SMILES | UCH37 inh | CRFR2-BP antag | CRFR2-BP ag | H9c2 protect | iPSC survival up | MIN6 prolif
COc1ccc(NC(=O)N(C)C[C@H]2Oc3c(NC(=O)Nc4ccc(C(F)(F)F)cc4)cccc3C(=O)N([C@H](C)CO)C[C@@H]2C)cc1 | 0 | 0 | 0 | 59 | 0 | 0
CC1=CC(C)(C)N(C(=O)c2ccccc2)c2ccccc21 | 0 | 0 | 0 | 0 | 0 | 0
C#CCOc1c(Br)cc(C=NO)cc1OCC | 0 | - | - | - | - | -
COc1ccc(C(=O)NN=Cc2ccoc2)cc1 | 0 | - | - | - | - | -
Cc1ccc(C)c(-c2cc(C(=O)N/N=C/c3cccnc3)c3ccccc3n2)c1 | - | 0 | 0 | 56 | 0 | 0
COc1ccc(N=C2NC(=O)S/C2=C\c2ccc(N(C)C)cc2)cc1 | - | 0 | 98 | 0 | 0 | 0
Cl/C(C=NN1CCN(c2ccccn2)CC1)=C\c1ccccc1 | 0 | - | - | - | - | -
COc1ccc(C(CC(=O)Nc2ccc(F)cc2)c2ccccc2)cc1 (stereo not drawn) | 0 | 52 | 0 | 0 | 0 | 0
Cc1ccc(NC(=O)CSc2ccc(-c3ccccn3)nn2)cc1 | 0 | 0 | 0 | 54 | 0 | 0
Cc1cc(=O)[nH]c(NN=Cc2ccc([N+](=O)[O-])cc2)n1 | 0 | - | - | - | - | -
Cc1cccc(NN=Cc2ccccc2O)c1 | 0 | - | - | - | - | -
Cc1ccsc1/C=N\NC(=O)CCc1c(C)n[nH]c1C | - | 52 | 0 | 0 | 0 | 0
Cc1cn2c(N)c(C=C3C=C(Cl)C(=O)C(Cl)=C3)c(=O)nc2s1 | 0 | 0 | 117.5 | 0 | 0 | 0
CCC(=NO)c1cnnc(SC)n1 | 0 | - | - | - | - | -
COC(=O)c1ccc2c(c1)C(=O)/C(=C/c1ccc(C)cc1)O2 | 0 | 0 | 0 | 0 | 0 | 0
COCCCn1c(=O)c2ccccc2n(CC(=O)NCCC2=CCCCC2)c1=O | 0 | 0 | 0 | 0 | 0 | 0
COc1cc(/C=C/C(=O)OCC(=O)N2c3ccccc3NC(=O)C2(C)C)cc(OC)c1OC | 0 | 0 | 0 | 76 | 0 | 0
C=CCNC(=O)c1cccc2c1C(=O)c1ccc(N3CCOCC3)cc1S2(=O)=O | 0 | 98 | 0 | 0 | 0 | 0
CCCC(OC(=O)CN1C(=O)COc2ccccc21)C(=O)NC1CCCC1 (stereo not drawn) | 0 | 0 | 0 | 0 | 0 | 0
COC(=O)c1sc(NC(=S)NC(=O)c2ccccc2F)nc1C | 0 | 0 | 0 | 0 | 0 | 0
CC(=NNC(=O)c1cccnc1)c1nnn(-c2nonc2N)c1C | 0 | - | - | - | - | -
COC(=O)C(OC(=O)c1ccccc1)C(C)Br (stereo not drawn) | 0 | 63 | 0 | 0 | 0 | 0
Oc1[nH]c2ccccc2c1N=Nc1ccc(F)cc1 | 0 | 0 | 62 | 0 | 0 | 0
C=CCOc1ccc(CNc2ccc3[nH]c(=O)[nH]c3c2)cc1OCC | 0 | 0 | 0 | 0 | 0 | 0
CCOC(=O)/C(N=Nc1ccc(C(=O)O)cc1[N+](=O)[O-])=C(\C)O | 23 | 0 | 0 | 0 | 0 | 0
SMILES | UCH37 inh | CRFR2-BP antag | CRFR2-BP ag | H9c2 protect | iPSC survival up | MIN6 prolif
O=C(O)c1ccc(Nc2nc(-c3cc4ccccc4oc3=O)cs2)cc1O | 0 | 0 | 61 | 0 | 0 | 0
Cc1cccc(NN=C(C=NN)C(=O)c2ccc(Br)cc2)c1 | 0 | - | - | - | - | -
O=c1c(N=Nc2ccc(O)cc2)c(-c2ccccc2)[nH]n1-c1ccc([N+](=O)[O-])cc1 | - | 0 | 0 | 0 | 0 | 0
CCc1ccc(OCC(=O)c2c(O)c3ccccc3oc2=O)cc1 | 0 | 0 | 0 | 0 | 0 | 0
O=[N+]([O-])c1ccc(O)c(-c2cc(C(F)(F)F)nc(-c3ccccc3)n2)c1 | 0 | 59 | 62 | 0 | 0 | 0
COc1ccccc1C(=O)COC(=O)c1cc([N+](=O)[O-])ccc1N1CCOCC1 | 0 | 0 | 0 | 0 | 0 | 0
O=c1c(-c2cc3ccccc3o2)[n+]([O-])c2ccccc2n1OCc1ccccn1 | 0 | 0 | 0 | 0 | 0 | 0
Nc1cc2c3c(cccc3c1)C(=O)N(CCN1CCCC1)C2=O | 0 | 0 | 66 | 0 | 0 | -
COC(=O)C1CC(=NNS(=O)(=O)c2ccc(C)cc2)c2sccc2C1 (stereo not drawn) | 0 | - | - | - | - | -
CC(C)c1ccc(C=Nn2c(-c3ccccc3)n[nH]c2=S)cc1 | 0 | - | - | - | - | -
CCOc1ccc(C=NNC(=O)c2[nH]c3ccc(C)cc3c2C)cc1 | 0 | - | - | - | - | -
COc1ccccc1/C=C\C(=O)NCC(=O)NN=Cc1ccc(O)cc1O | 0 | - | - | - | - | -
COc1cccc(C=NNC(=O)c2oc3nc(-c4ccccc4)cc(-c4ccco4)c3c2N)c1 | 0 | - | - | - | - | -
Cc1ccc(C(=O)N/C(=C\c2cn(C)c3ccccc23)C(=O)NCCCN2CCOCC2)cc1 | 0 | 100.7 | 0 | 0 | 0 | 0
Cc1cc(N2CCOCC2)nc(N)n1 | 0 | 0 | 164 | 0 | 0 | 0
COc1ccc(N2C(=O)c3ccccc3C2=O)cc1 | 0 | 0 | 0 | 0 | 0 | 0
Cc1nn(-c2ccccc2)c(N2CCCC2)c1/C=N/NC(=O)c1cc(-c2ccccn2)nc2ccccc12 | - | 0 | 0 | 57 | 0 | 0
Cc1nc(C)c(CC(=O)NN=Cc2ccc(O)cc2)c(=O)[nH]1 | 0 | - | - | - | - | -
O=[N+]([O-])/C=C/c1cn(Cc2ccc(Cl)cc2)c2ccccc12 | 20 | 0 | 0 | 0 | 0 | 0
CCc1ccc(NC(=O)CSc2nc(N)c(NC(=O)c3ccc(F)c(F)c3)c(=O)[nH]2)cc1 | 0 | 52 | 0 | 0 | 0 | 0
COc1cc(C=NNC(=O)CNC(=O)c2ccc3c(c2)OCCO3)ccc1O | 0 | - | - | - | - | -
CC(C)(C)NC(=O)c1cccc(NC(=O)c2ccc(NC(=O)c3ccco3)cc2)c1 | 0 | 0 | 0 | 74 | 0 | 0
CC(C)CN(C=Nc1sc2c(c1C#N)CCCCC2)CC(C)C | 0 | - | - | - | - | -
NS(=O)(=O)c1ccc(CCNc2ccn3nc(-c4ccc(OCCN5CCOCC5)cc4)cc3n2)cc1 | - | - | - | 66 | 0 | -
CN(C)CCNc1ccc(CO)c2sc3ccc(O)cc3c(=O)c12 | - | 0 | 0 | 0 | 0 | -
SMILES | UCH37 inh | CRFR2-BP antag | CRFR2-BP ag | H9c2 protect | iPSC survival up | MIN6 prolif
COc1cccc(/C=C2\SC(=S)N(NS(=O)(=O)c3ccc(C)cc3)C2=O)c1OC | - | - | - | 0 | 0 | 0
O=c1[nH]c(NCc2ccccc2)nc2c1CCCC2 | 0 | 0 | 0 | 53 | 0 | 0
Cc1nnc(SCC(=O)NN=Cc2cn(-c3ccccc3)nc2-c2ccc(F)cc2)n1-c1ccccc1 | 0 | - | - | - | - | -
COc1cc(/C=C2/C(=O)NN(c3cccc(C)c3)C2=O)ccc1OC(=O)c1ccco1 | 0 | 0 | 54 | 0 | 0 | 0
COc1cc2c(C#CCCO)c(-c3ccc(C#N)cc3)oc(=O)c2cc1OC | 0 | 0 | 0 | 0 | 0 | 0
Cc1c(OCC(=O)NCCN2CCOCC2)ccc2c3c(c(=O)oc12)CCC3 | 0 | 115 | 0 | 0 | 0 | 0
O=C(CCc1nc2ccccc2c(=O)[nH]1)NNC(=O)c1cccc(Cl)c1 | 0 | 0 | 0 | 70 | 0 | 0
COc1cc([N+](=O)[O-])cc(/C=N/NC(=O)c2ccc(C)nc2)c1O | - | 0 | 0 | 62 | 0 | 0
COc1ccc(C=NNC(=O)c2cc(C34CC5CC(CC(C5)C3)C4)[nH]n2)cc1OC | 0 | - | - | - | - | -
CCOc1ccc(C=Nn2cnnc2)cc1 | 0 | - | - | - | - | -
